Assay results collected from several papers.
Lines come from different studies, so protocols differ. Converted amounts (≈) assume the structure as drawn.

SMILES | target or system | test | system | setting | measurement | value
NC[C@H]1OB(O)c2c(OCCCO)cccc21 | Escherichia coli | microbial growth | ATCC25922 | 16 h | MIC | 1.56 µM
CCn1cc(C(=O)O)c(=O)c2cc(F)c(N3CCNCC3)cc21 | Escherichia coli | microbial killing | ATCC 8739, ATCC8739 | – | MBC | 0.25 µM (≈ 0.0798 µg/mL)
C[C@H]1COc2c(N3CCN(C)CC3)c(F)cc3c(=O)c(C(=O)O)cn1c23 | Escherichia coli | microbial growth | ATCCBAA2452 | drug-resistant strain | MIC | ≤ 0.03 µg/mL
CC(=O)NC[C@H]1CN(c2ccc(N3CCOCC3)c(F)c2)C(=O)O1 | Staphylococcus aureus | microbial growth, broth dilution | ATCC43300 MRSA | – | MIC | 2.3 µg/mL
N.N.[Cl][Pt][Cl] | BEAS-2B | cell growth or viability, MTT | – | 24 h | IC50 | > 100 µM
C[C@@H](N)[C@H](O)CCCCCCCC(=O)CCCCCCCCCCCCCC[C@@H](O[C@@H]1O[C@H](CO)[C@H](O)[C@H](O)[C@H]1O)[C@@H](C)N | Escherichia coli | microbial growth, resazurin | ATCC10536 | 50 µM | inhibition | 100%
Cc1sc2c(c1C)C(c1ccc(Cl)cc1)=N[C@H](CC(=O)OC(C)(C)C)c1nnc(C)n1-2 | HBL1 | cell growth or viability, ATP luminescence | – | 1 µM, 5 days | viability | 110%
CN1C(=O)/C(=N\Nc2ncc(-c3cc4ccccc4oc3=O)s2)c2cc(Cl)ccc21 | Staphylococcus aureus | microbial growth, broth dilution | ATCC43300 MRSA | – | MIC | 1.3 µg/mL
CO/N=C(\C(=O)N[C@@H]1C(=O)N2C(C(=O)O)=C(COC(C)=O)CS[C@H]12)c1csc(N)n1 | Escherichia coli | microbial killing | ATCC 8739, ATCC8739 | – | MBC | 1 µM (≈ 0.455 µg/mL)
C[C@@H](O)[C@H]1C(=O)N2C(C(=O)O)=C(S[C@@H]3CN[C@H](C(=O)N(C)C)C3)[C@H](C)[C@H]12 | Escherichia coli | microbial growth | ATCCBAA2452 | drug-resistant strain | MIC | > 8 µg/mL
N.N.[Cl][Pt][Cl] | HBL1 | cell growth or viability, ATP luminescence | – | 10 µM, 72 h | inhibition | 100%
